Source: ChEMBL document CHEMBL1914413, “Using the pER8:GUS reporter system to screen for phytoestrogens from Caesalpinia sappan” (J Nat Prod, 2011)
Active and inactive are the calls of the source. The rule behind the calls is not given here.

test system: MCF7; test: Estrogenic activity in human ER-positive MCF7 cells assessed as secreted alkaline phosphatase activity at 20 uM after 48 hrs by phospha-light reporter chemiluminescence assay; assay type: functional, cell-based; details: not given

| SMILES | Activity |
| --- | --- |
| O=C1c2ccc(O)cc2OC[C@@H]1O | inactive |
| Oc1ccc2c(c1)OC[C@]1(O)Cc3cc(O)c(O)cc3[C@H]21 [BRAZILIN] | inactive |
| O=C1c2ccc(O)cc2OC[C@@H]1Cc1ccc(O)c(O)c1 | Active |
| COc1cc(O)ccc1C(=O)/C=C/c1ccc(O)cc1 | Active |
| O=C1c2ccc(O)cc2OC[C@]1(O)Cc1ccc(O)cc1 | Active |
| O=C1C=C2CC3(O)COc4cc(O)ccc4C3=C2C=C1O (configuration not stated) [BRAZILEIN] | inactive |
| O=c1c(O)coc2cc(O)ccc12 | Active |
| CC1(C)O[C@H]2c3ccc(O)cc3OC[C@@]2(Cc2ccc(O)c(O)c2)O1 | Active |

test system: Arabidopsis thaliana; test: Estrogenic activity in transgenic Arabidopsis thaliana transfected with pER8:GUS plasmid assessed as beta-glucuronidase expression at 500 uM after 48 hrs using 4-methylumbelliferyl-beta-D-glucuronide by fluorometric assay; assay type: functional, organism-based; details: not given
Method in brief: (§1)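 Transgenic Arabidopsis pER8:GUS plants are incubated with or without test compound. GUS expression is quantified by fluorometric assay. 17β-Estradiol is the positive control, run over 0.01–100 μM.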

| SMILES | Activity |
| --- | --- |
| O=C1c2ccc(O)cc2OC[C@@H]1O | Active |
| Oc1ccc2c(c1)OC[C@]1(O)Cc3cc(O)c(O)cc3[C@H]21 [BRAZILIN] | Active |
| O=C1C=C2CC3(O)COc4cc(O)ccc4C3=C2C=C1O (configuration not stated) [BRAZILEIN] | Active |
| Oc1ccc(C[C@@]2(O)COc3cc(O)ccc3[C@H]2O)cc1 | Active |
| Oc1ccc(C[C@@]2(O)COc3cc(O)ccc3[C@@H]2O)cc1 | Active |
| CC1(C)O[C@H]2c3ccc(O)cc3OC[C@@]2(Cc2ccc(O)c(O)c2)O1 | Active |

test system: HepG2; test: Cytotoxicity against human HepG2 cells after 3 days by MTT assay; assay type: functional, cell-based; details: not given

| SMILES | Activity |
| --- | --- |
| O=C1c2ccc(O)cc2OC[C@@H]1O | inactive |
| O=C1c2ccc(O)cc2OC[C@@H]1Cc1ccc(O)c(O)c1 | inactive |
| O=C1c2ccc(O)cc2OC[C@]1(O)Cc1ccc(O)cc1 | inactive |
| Oc1ccc(C[C@@]2(O)COc3cc(O)ccc3[C@H]2O)cc1 | inactive |
| Oc1ccc(C[C@@]2(O)COc3cc(O)ccc3[C@@H]2O)cc1 | inactive |
| O=c1c(O)coc2cc(O)ccc12 | inactive |
| CC1(C)O[C@H]2c3ccc(O)cc3OC[C@@]2(Cc2ccc(O)c(O)c2)O1 | inactive |

same assay, conditions: HepG2, 72 h

| SMILES | IC50 |
| --- | --- |
| COc1cc(O)ccc1C(=O)/C=C/c1ccc(O)cc1 | 7.37 µM |

test system: MCF7; test: Cytotoxicity against human MCF7 cells after 3 days by MTT assay; assay type: functional, cell-based; details: not given

| SMILES | Activity |
| --- | --- |
| O=C1c2ccc(O)cc2OC[C@@H]1O | inactive |
| O=C1c2ccc(O)cc2OC[C@@H]1Cc1ccc(O)c(O)c1 | inactive |
| O=C1c2ccc(O)cc2OC[C@]1(O)Cc1ccc(O)cc1 | inactive |
| Oc1ccc(C[C@@]2(O)COc3cc(O)ccc3[C@H]2O)cc1 | inactive |
| Oc1ccc(C[C@@]2(O)COc3cc(O)ccc3[C@@H]2O)cc1 | inactive |
| O=c1c(O)coc2cc(O)ccc12 | inactive |
| CC1(C)O[C@H]2c3ccc(O)cc3OC[C@@]2(Cc2ccc(O)c(O)c2)O1 | inactive |

same assay, conditions: MCF7, 72 h

| SMILES | IC50 |
| --- | --- |
| COc1cc(O)ccc1C(=O)/C=C/c1ccc(O)cc1 | 51.4 µM |

test system: Arabidopsis thaliana; test: Estrogenic activity in transgenic Arabidopsis thaliana transfected with pER8:GUS plasmid assessed as beta-glucuronidase expression after 48 hrs using 4-methylumbelliferyl-beta-D-glucuronide by fluorometric assay; assay type: functional; details: not given; method in brief: as §1

| SMILES | MAC | Activity |
| --- | --- | --- |
| O=C1c2ccc(O)cc2OC[C@@H]1Cc1ccc(O)c(O)c1 | 2.7 µM | – |
| COc1cc(O)ccc1C(=O)/C=C/c1ccc(O)cc1 | 2.8 µM | – |
| O=C1c2ccc(O)cc2OC[C@]1(O)Cc1ccc(O)cc1 | 10.9 µM | – |
| C[C@]12CC[C@@H]3c4ccc(O)cc4CC[C@H]3[C@@H]1CC[C@@H]2O | – | Dose-dependent effect |
| O=c1c(O)coc2cc(O)ccc12 | 8.8 µM | – |

test system: MCF7; test: Estrogenic activity in human ER-positive MCF7 cells assessed as secreted alkaline phosphatase activity after 48 hrs by phospha-light reporter chemiluminescence assay; assay type: functional, cell-based; details: not given

| SMILES | Activity |
| --- | --- |
| O=C1c2ccc(O)cc2OC[C@@H]1Cc1ccc(O)c(O)c1 | Dose-dependent effect |
| O=c1c(-c2ccc(O)cc2)coc2cc(O)cc(O)c12 | Dose-dependent effect |
| O=C1c2ccc(O)cc2OC[C@]1(O)Cc1ccc(O)cc1 | Dose-dependent effect |

test system: Ca9-22; test: Cytotoxicity against human Ca9-22 cells after 3 days by MTT assay; assay type: functional, cell-based; details: not given

| SMILES | Activity |
| --- | --- |
| O=C1c2ccc(O)cc2OC[C@@H]1Cc1ccc(O)c(O)c1 | inactive |
| O=C1c2ccc(O)cc2OC[C@]1(O)Cc1ccc(O)cc1 | inactive |
| Oc1ccc(C[C@@]2(O)COc3cc(O)ccc3[C@H]2O)cc1 | inactive |
| Oc1ccc(C[C@@]2(O)COc3cc(O)ccc3[C@@H]2O)cc1 | inactive |
| O=c1c(O)coc2cc(O)ccc12 | inactive |
| CC1(C)O[C@H]2c3ccc(O)cc3OC[C@@]2(Cc2ccc(O)c(O)c2)O1 | inactive |

same assay, conditions: Ca9-22, 72 h

| SMILES | IC50 |
| --- | --- |
| O=C1c2ccc(O)cc2OC[C@@H]1O | 62.2 µM |
| COc1cc(O)ccc1C(=O)/C=C/c1ccc(O)cc1 | 57.6 µM |

test system: Arabidopsis thaliana; test: Estrogenic activity in transgenic Arabidopsis thaliana transfected with pER8:GUS plasmid assessed as beta-glucuronidase expression at 150 to 280 uM after 48 hrs using 4-methylumbelliferyl-beta-D-glucuronide by fluorometric assay; assay type: functional, organism-based; details: not given; method in brief: as §1

| SMILES | Activity |
| --- | --- |
| O=C1c2ccc(O)cc2OC[C@@H]1O | inactive |
| Oc1ccc2c(c1)OC[C@]1(O)Cc3cc(O)c(O)cc3[C@H]21 [BRAZILIN] | inactive |
| O=C1C=C2CC3(O)COc4cc(O)ccc4C3=C2C=C1O (configuration not stated) [BRAZILEIN] | inactive |
| Oc1ccc(C[C@@]2(O)COc3cc(O)ccc3[C@H]2O)cc1 | inactive |
| Oc1ccc(C[C@@]2(O)COc3cc(O)ccc3[C@@H]2O)cc1 | inactive |
| CC1(C)O[C@H]2c3ccc(O)cc3OC[C@@]2(Cc2ccc(O)c(O)c2)O1 | inactive |

test system: MCF7; test: Antiestrogenic activity in human ER-positive MCF7 cells assessed as inhibition of 17beta estradiol-induced secreted alkaline phosphatase activity at 1 to 20 uM after 48 hrs by phospha-light reporter chemiluminescence assay; assay type: functional, cell-based; details: not given

| SMILES | inhibition |
| --- | --- |
| Oc1ccc2c(c1)OC[C@]1(O)Cc3cc(O)c(O)cc3[C@H]21 [BRAZILIN] | Active |
| O=c1c(-c2ccc(O)cc2)coc2cc(O)cc(O)c12 | Active |
| O=C1C=C2CC3(O)COc4cc(O)ccc4C3=C2C=C1O (configuration not stated) [BRAZILEIN] | Active |

test system: MDA-MB-231; test: Cytotoxicity against human MDA-MB-231 cells after 3 days by MTT assay; assay type: functional, cell-based; details: not given

| SMILES | Activity |
| --- | --- |
| O=C1c2ccc(O)cc2OC[C@@H]1O | inactive |
| O=C1c2ccc(O)cc2OC[C@@H]1Cc1ccc(O)c(O)c1 | inactive |
| O=C1c2ccc(O)cc2OC[C@]1(O)Cc1ccc(O)cc1 | inactive |
| Oc1ccc(C[C@@]2(O)COc3cc(O)ccc3[C@H]2O)cc1 | inactive |
| Oc1ccc(C[C@@]2(O)COc3cc(O)ccc3[C@@H]2O)cc1 | inactive |
| O=c1c(O)coc2cc(O)ccc12 | inactive |
| CC1(C)O[C@H]2c3ccc(O)cc3OC[C@@]2(Cc2ccc(O)c(O)c2)O1 | inactive |

same assay, conditions: MDA-MB-231, 72 h

| SMILES | IC50 |
| --- | --- |
| COc1cc(O)ccc1C(=O)/C=C/c1ccc(O)cc1 | 44.4 µM |

test system: MCF7; test: Estrogenic activity in human ER-positive MCF7 cells assessed as secreted alkaline phosphatase activity at 0.01 nM after 48 hrs by phospha-light reporter chemiluminescence assay; assay type: functional, cell-based; details: not given

| SMILES | Activity |
| --- | --- |
| C[C@]12CC[C@@H]3c4ccc(O)cc4CC[C@H]3[C@@H]1CC[C@@H]2O | Active |

test system: Hep 3B2; test: (§2) Cytotoxicity against human Hep3B cells after 3 days by MTT assay; assay type: functional, cell-based; details: not given

| SMILES | Activity |
| --- | --- |
| O=C1c2ccc(O)cc2OC[C@@H]1Cc1ccc(O)c(O)c1 | inactive |
| O=C1c2ccc(O)cc2OC[C@]1(O)Cc1ccc(O)cc1 | inactive |
| Oc1ccc(C[C@@]2(O)COc3cc(O)ccc3[C@H]2O)cc1 | inactive |
| Oc1ccc(C[C@@]2(O)COc3cc(O)ccc3[C@@H]2O)cc1 | inactive |
| O=c1c(O)coc2cc(O)ccc12 | inactive |
| CC1(C)O[C@H]2c3ccc(O)cc3OC[C@@]2(Cc2ccc(O)c(O)c2)O1 | inactive |

test system: not listed separately; test: as §2; assay type: functional, cell-based, Hep 3B2; details: 72 h

| SMILES | IC50 |
| --- | --- |
| O=C1c2ccc(O)cc2OC[C@@H]1O | 47.2 µM |
| Oc1ccc2c(c1)OC[C@]1(O)Cc3cc(O)c(O)cc3[C@H]21 [BRAZILIN] | 15.9 µM |
| COc1cc(O)ccc1C(=O)/C=C/c1ccc(O)cc1 | 17.9 µM |
| COc1cccc2c1C(=O)c1c(O)c3c(c(O)c1C2=O)C[C@@](O)(C(=O)CO)C[C@@H]3O[C@H]1C[C@H](N)[C@H](O)[C@H](C)O1 [DOXORUBICIN] | 1.03 µM |
| O=C1C=C2CC3(O)COc4cc(O)ccc4C3=C2C=C1O (configuration not stated) [BRAZILEIN] | 12 µM |

test system: MCF7; test: Antiestrogenic activity in human ER-positive MCF7 cells assessed as inhibition of 17beta estradiol-induced cell proliferation at 1 to 20 uM after 48 hrs by MTT assay; assay type: functional, cell-based; details: not given

| SMILES | inhibition |
| --- | --- |
| Oc1ccc2c(c1)OC[C@]1(O)Cc3cc(O)c(O)cc3[C@H]21 [BRAZILIN] | Active |
| O=C1C=C2CC3(O)COc4cc(O)ccc4C3=C2C=C1O (configuration not stated) [BRAZILEIN] | Active |

test system: A549; test: Cytotoxicity against human A549 cells after 3 days by MTT assay; assay type: functional, cell-based; details: not given

| SMILES | Activity |
| --- | --- |
| O=C1c2ccc(O)cc2OC[C@@H]1Cc1ccc(O)c(O)c1 | inactive |
| O=C1c2ccc(O)cc2OC[C@]1(O)Cc1ccc(O)cc1 | inactive |
| Oc1ccc(C[C@@]2(O)COc3cc(O)ccc3[C@H]2O)cc1 | inactive |
| Oc1ccc(C[C@@]2(O)COc3cc(O)ccc3[C@@H]2O)cc1 | inactive |
| O=c1c(O)coc2cc(O)ccc12 | inactive |
| CC1(C)O[C@H]2c3ccc(O)cc3OC[C@@]2(Cc2ccc(O)c(O)c2)O1 | inactive |

same assay, conditions: A549, 72 h

| SMILES | IC50 |
| --- | --- |
| O=C1c2ccc(O)cc2OC[C@@H]1O | 80.7 µM |
| COc1cc(O)ccc1C(=O)/C=C/c1ccc(O)cc1 | 32.6 µM |

test system: MCF7; test: Antiestrogenic activity in human ER-positive MCF7 cells assessed as inhibition of 17beta estradiol-induced secreted alkaline phosphatase activity at 2 nM after 48 hrs by phospha-light reporter chemiluminescence assay; assay type: functional, cell-based; details: not given

| SMILES | inhibition |
| --- | --- |
| O=C(c1ccc(OCCN2CCCCC2)cc1)c1c(-c2ccc(O)cc2)sc2cc(O)ccc12 | Active |

test system: MCF7; test: Antiestrogenic activity in human ER-positive MCF7 cells assessed as inhibition of 17beta estradiol-induced secreted alkaline phosphatase activity at 20 nM after 48 hrs by phospha-light reporter chemiluminescence assay; assay type: functional, cell-based; details: not given

| SMILES | inhibition |
| --- | --- |
| CC/C(=C(\c1ccccc1)c1ccc(OCCN(C)C)cc1)c1ccccc1 | Active |
